# Screening data (PubChem)
# This is one part of a sample in which hits are shown more often than they occur.
# TLR4 MyD88 comp: TLR4-MyD88 interaction inhibition in cells; 0.18% of 200,000 active; O00206+Q99836; inhibition, % at 8.4 µM; HeLa CL3-4 TLR4/MyD88 BLA complementation, FRET ratio; AID 861; in the data active = inhibition above about 25%
# Target sequence (O00206 whole entry, looked up): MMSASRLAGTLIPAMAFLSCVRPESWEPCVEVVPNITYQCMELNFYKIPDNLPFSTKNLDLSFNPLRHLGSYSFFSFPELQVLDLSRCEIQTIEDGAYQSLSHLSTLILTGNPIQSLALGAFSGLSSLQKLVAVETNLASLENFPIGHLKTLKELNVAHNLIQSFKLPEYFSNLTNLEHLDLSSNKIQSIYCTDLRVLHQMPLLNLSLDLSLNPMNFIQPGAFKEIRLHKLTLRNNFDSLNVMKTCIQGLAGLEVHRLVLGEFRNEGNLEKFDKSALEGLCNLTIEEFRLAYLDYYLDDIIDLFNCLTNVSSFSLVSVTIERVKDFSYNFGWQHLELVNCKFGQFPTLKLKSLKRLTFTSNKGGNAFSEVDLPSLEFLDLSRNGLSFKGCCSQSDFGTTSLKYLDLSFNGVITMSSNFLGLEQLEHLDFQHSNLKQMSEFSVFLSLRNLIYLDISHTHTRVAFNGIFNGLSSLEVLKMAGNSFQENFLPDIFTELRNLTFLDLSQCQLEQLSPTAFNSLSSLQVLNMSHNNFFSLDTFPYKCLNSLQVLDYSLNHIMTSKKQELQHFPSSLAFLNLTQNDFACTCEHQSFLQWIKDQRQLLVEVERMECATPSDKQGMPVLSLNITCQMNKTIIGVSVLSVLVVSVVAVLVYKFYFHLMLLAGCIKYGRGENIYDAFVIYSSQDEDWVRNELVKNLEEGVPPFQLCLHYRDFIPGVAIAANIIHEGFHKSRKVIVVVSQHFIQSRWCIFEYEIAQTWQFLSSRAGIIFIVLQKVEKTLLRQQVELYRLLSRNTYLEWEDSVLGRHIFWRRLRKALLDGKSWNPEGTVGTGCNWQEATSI
# Target sequence (Q99836 whole entry, looked up): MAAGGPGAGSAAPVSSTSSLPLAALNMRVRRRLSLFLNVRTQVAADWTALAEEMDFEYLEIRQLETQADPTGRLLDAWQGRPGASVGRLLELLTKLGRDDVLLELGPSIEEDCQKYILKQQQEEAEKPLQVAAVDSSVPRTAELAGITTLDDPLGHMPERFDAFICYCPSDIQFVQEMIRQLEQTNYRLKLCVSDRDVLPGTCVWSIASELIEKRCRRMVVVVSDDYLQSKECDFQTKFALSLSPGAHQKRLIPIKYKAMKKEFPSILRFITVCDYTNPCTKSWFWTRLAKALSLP
# CHOP UPR activ: activators of apoptotic arm of unfolded protein response (CHOP). CHO-CHOP luciferase reporter, UPR activation, luminescence; percent of tunicamycin response over DMSO baseline. activation, % at 10 µM. AID 449763. 0.34% of 330,000 active;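 active = at 10 µM dose, activation of 40% or more, normalized to positive control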
#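 Dosing – one dose, 10 µM in 0.5% DMSO · System – CHO-CHOP cells, stable luciferase reporter of PERK-eIF2a-CHOP signalling · Input – 500 cells/well · Control set – tunicamycin 10 µg/mL final as positive, DMSO-only wells as negative · Timing – 6 h compound treatment, 37 °C · Measure – % activation vs tunicamycin · Technique – luminescence read with Steady-Glo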
# CHOP inh: inhibitors of CHOP induction in ER stress response | CHO-K1 CHOP-promoter luciferase, tunicamycin-induced, 15-18 h | 3.8% of 220,000 active | AID 2732 | inhibition, % at 10 µM;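 active = compounds that reduced the stress-induced luciferase reporter signal by more than about 70% of percent inhibition, limit read from the data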
# TLR9-MyD88 inh: inhibitors of human TLR9-MyD88 binding; Q9NR96+Q99836; CHO BLA complementation TLR9-MyD88, CCF4 FRET ratio; inhibition, % at 4.98 µM; 0.21% of 340,000 active; AID 504734;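 active = inhibition above the mean over all tested compounds plus 3 SD, cut at about 21% in these data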
# NOD2-RIPK2 inh: blocks binding of human NOD2 to RIPK2; O43353; CHO BLA complementation NOD2-RIPK2, CCF4 ratio; inhibition, % at 4.98 µM; 0.38% of 360,000 active; in the data active = inhibition above about 21%
# XBP1 UPR activ: adaptive UPR (XBP1) activation | CHO-XBP1 luciferase reporter, IRE1-XBP1 UPR activation, luminescence; percent of tunicamycin response, DMSO as zero | 0.33% of 330,000 active | activation, % at 20 µM;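 active = versus positive control, 20 µM dose yields 30% or more activation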
#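 incubation = overnight seeding at 37 °C, 6 h compound treatment at 37 °C | assay system = CHO-XBP1 cells stably carrying IRE1-XBP1-driven luciferase reporter | input = 1000 cells per well | detection = luciferase luminescence | dosing = single point, 20 µM final compound, 1% DMSO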
# A number is an active result; n = inactive; x = no result shown.
SMILES,TLR4 MyD88 comp,CHOP UPR activ,CHOP inh,TLR9-MyD88 inh,NOD2-RIPK2 inh,XBP1 UPR activ
O=S(=O)(c1ccc(Cl)s1)N1CCN(Cc2ccccc2)CC1,n,n,81,n,n,n
COC(=O)C1CCN(C2CN(Cc3ccc([N+](=O)[O-])cc3)S(=O)(=O)C2)CC1 (stereo not drawn),x,x,x,x,n,x
CCOc1ccc(NC(=O)COC(=O)c2c[nH]c3ccccc23)cc1,x,x,x,n,n,x
CCOC(=O)c1ccc(NC(=S)Nc2cccc(C)n2)cc1,n,n,74,n,n,n
CCN1C(=O)[C@H]2[C@@H](c3ccc(-c4ccccc4)cc3)N3CCCC[C@@]3(C(=O)OC)[C@H]2C1=O,x,n,x,n,n,n
CCSc1nnc([C@H](Cc2ccccc2)NC(=O)OC(C)(C)C)o1,n,n,n,n,n,n
O=c1[nH]c(Sc2ccc([N+](=O)[O-])cc2[N+](=O)[O-])nc2ccccc12,x,n,x,n,n,n
C#CCOCCOCCOCCNc1nc(N2CCN(C(=O)CCCCCCCCCCNC(=O)[C@H]([C@@H](C)CC)n3cc(CCCCCN)nn3)CC2)nc(N2CCN(C(=O)CCCCCCCCCCNC(=O)[C@@H]([C@H](C)CC)n3cc(CCCCCN)nn3)CC2)n1,x,n,x,x,x,32.0
COC(=O)C1=CN(CC2CCCO2)C=C(C(=O)OC)C1c1cc(OC)c(OC)c(OC)c1 (stereo not drawn),n,n,n,n,n,n
CC(=O)N1CCN(C(=O)c2cccc(S(=O)(=O)N3CCN(c4ccccc4)CC3)c2)CC1,x,n,x,n,n,n
COc1ccc(N=C2S/C(=C\c3ccc(OCC(=O)O)cc3)C(=O)N2CCc2c[nH]c3ccccc23)cc1,n,n,n,n,n,n
CCc1c(O)nc(SCC(=O)Nc2ccc(OC)cc2)n(C2CCCCC2)c1=O,n,n,77,n,n,n
COc1cc(C(c2nnnn2C(C)(C)C)N2CCN(c3nc4ccccc4s3)CC2)ccc1O (stereo not drawn),n,n,n,n,n,n
Cc1nc(NC(=O)CCc2ccccc2)ccc1Br,n,n,80,n,n,n
O=C(O)CCC/C=C\C[C@@H]1[C@@H](/C=C/[C@H](O)C2Cc3ccccc3C2)[C@@H](F)C[C@@H]1O,x,x,n,x,x,x
O=C(CCc1ccccc1O)N/N=C/c1ccc(Sc2cccc3cccnc23)o1,n,n,n,n,n,n
CS(=O)(=O)N1CCN(c2ccccc2NC(=O)c2cccs2)CC1,n,n,n,n,n,n
O=C(Nc1ccccc1N1CCCC1)c1ccccc1Cl,x,n,x,n,n,n
CC(=NCCc1c(C)[nH]c2ccc(OC(F)(F)F)cc12)C1=C(O)CC(c2ccccc2)CC1=O (stereo not drawn),n,n,72,n,n,n
COc1ccc(NC(=O)C(=O)N2N=C(C(C)C)CC2(O)C(F)(F)F)cc1 (stereo not drawn),n,n,n,n,n,n
Cc1cc(Cl)c(S(=O)(=O)N2CCCCCC2)cc1OCC(=O)NC1CCCCC1,n,n,92,n,n,n
CC(OC(=O)CCN1C(=O)c2cccc([N+](=O)[O-])c2C1=O)C(=O)Nc1cc(Cl)cc(Cl)c1 (stereo not drawn),n,n,82,n,n,n
Cc1ccccc1NC(=O)COC(=O)c1ccc(S(C)(=O)=O)c([N+](=O)[O-])c1,n,n,103,n,n,n
Cc1ccc(/C(N)=N/OC(=O)COc2ccccc2Cl)cc1,n,n,70.2,n,n,n
CCOC(=O)c1c(NC(=O)c2cc(C(C)C)on2)sc(C(C)=O)c1C,n,n,93.5,n,n,n
SMILES,TLR4 MyD88 comp,CHOP UPR activ,CHOP inh,TLR9-MyD88 inh,NOD2-RIPK2 inh,XBP1 UPR activ
CCOC(=O)N1CCC(N2C(=O)c3ccccc3C2Nc2cc(OC)c(OC)c(OC)c2)CC1 (stereo not drawn),n,n,n,n,n,n
CC(C)(C)NC(=O)NC(=O)COC(=O)COc1ccc2c(c1)CCC2,n,n,85,n,n,n
O=C(NC(=S)Nc1ccc(NC(=O)c2cccs2)cc1)c1ccco1,n,n,n,n,n,n
Cc1ccc(C(=O)O/N=C(\N)c2ccccc2)c(Cl)c1,x,n,71.7,n,n,n
C=CCOc1c(Br)cc(CNn2nnnc2N)cc1OC,n,n,n,n,n,n
CCN(CC)S(=O)(=O)c1ccc(-c2nnc(SCC(=O)N3CCOCC3)o2)cc1,n,n,n,n,n,n
Cc1ccc2oc(=O)n(CCCOc3ccccc3C)c2c1,n,n,82,n,n,n
